Most compounds without a hit are left out; they make up all but 11% or so of the library.
S1P3 agonist: agonists of human S1P3 receptor; Q99500; S1P3 NFAT-BLA reporter cells, agonism, FRET ratio; relative to 1 µM S1P, basal subtracted; activation, % at 4.5 µM; 0.1% of 60,000 active;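 active = activation above the screen-wide mean plus 3 SD, cut at about 4.5% in these data, passing the limit was not always enough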
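Assay system: CHO cells stably expressing human S1P3, Gα16 and NFAT-β-lactamase reporter. Timing: overnight plating, 4 h compound 37 °C, 2 h substrate RT. Signal: β-lactamase FRET emission ratio 460/535 nm. Measure: percent activation versus median 1 µM S1P response, basal-subtracted, per plate. Repeats: primary screen single test, confirmation screen in triplicate.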
S1P1 ag-PAM: agonists and agonism potentiators of human S1P1 receptor; S1P1 CRE-bla cells, forskolin, beta-lactamase FRET, potentiator mode; S1P1 agonist co-added at EC20, 2 nM; 100% = saturating reference agonist, 0% = basal; P21453; 0.57% of 56,000 active; AID 449; activation, % at 9.5 µM;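 active = activation above a cutoff set at the mean activation of all tested compounds plus 3 SD, cut at about 54% in these data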;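 also: forskolin at 4 µM as EC80 and the EC20 agonist is SEW2871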
Target sequence (P21453 whole entry, looked up): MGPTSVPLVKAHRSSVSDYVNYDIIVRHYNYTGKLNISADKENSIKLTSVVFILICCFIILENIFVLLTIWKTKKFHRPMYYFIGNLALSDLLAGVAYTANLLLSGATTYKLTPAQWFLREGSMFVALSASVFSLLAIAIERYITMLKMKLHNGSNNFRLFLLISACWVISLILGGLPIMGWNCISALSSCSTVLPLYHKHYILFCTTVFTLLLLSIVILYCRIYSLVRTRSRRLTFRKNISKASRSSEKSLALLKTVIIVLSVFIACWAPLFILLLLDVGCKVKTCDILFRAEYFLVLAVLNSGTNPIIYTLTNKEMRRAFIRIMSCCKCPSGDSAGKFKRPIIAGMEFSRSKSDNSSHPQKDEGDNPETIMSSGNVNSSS
M1 agonist: activates the M1 muscarinic receptor; CHO-M1 cells, Fluo-4 calcium fluorescence, agonist mode; stronger effect = higher value; B-score at 10 µM; 3% of 64,000 active;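 active = fluorescence rise, raw or as B-score row- and column-corrected plate score, outside the 99.7% band of its plate's samples, either direction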
M1 antagonist: M1 muscarinic receptor (rat) antagonism; AID 628; B-score at 10 µM; P08482; 3.4% of 64,000 active; CHO-M1 cells, Fluo-4 calcium, ACh EC80 antagonist mode; stronger effect = lower value;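 active = calcium fluorescence response, raw or row-and-column corrected B-score, differing from the plate sample mean either way at a set confidence level, mostly lower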
D1 allo mod: allosteric modulators of human D1 dopamine receptor; B-score at 10 µM; HEK293 D1, CRE-luciferase, dopamine EC30 potentiation; actives deviate in either direction; P21728; 5.9% of 58,000 active;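 active = luminescence count or its row- and column-corrected plate score outside the 99.7% band of the plate's sample wells, on either side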
M1 antag confirm: confirmation of rat M1 muscarinic receptor antagonists; shares compounds with M1 antagonist; CHO-M1 cells, Fluo-4 calcium, ACh EC80 antagonism; stronger effect = lower value; calcium response (max-min fluorescence) at 10 µM; 43% of 1,700 active; AID 677;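 active = calcium response below the same-plate mean of wells given acetylcholine alone at its 80%-effect dose, minus 3 SD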
mGluR4 antag: acts on human mGluR4 in M1 antagonist selectivity test. 0.9% of 1,700 active. CHO-mGluR4 calcium flux, Fluo-4 fluorescence, glutamate EC80; stronger effect = lower value. fluorescence response (max-min) at 10 µM. AID 678. shares compounds with M1 antagonist;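 active = fluorescence response below the plate's average for near-maximal glutamate wells, less 3 SD of those wells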;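 also: raw unnormalized fluorescence span taken in the window right after glutamate addition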
Large screens that a line does not name were inactive (follow-up assays come after a bar, where shown).

CCn1cc(C(=O)NCCCN2CC(C)CC(C)C2)c2cc(OC)c(OC)cc2c1=O (stereo not given)	M1 antagonist -1.8 (no result: S1P3 agonist, S1P1 ag-PAM, D1 allo mod) | M1 antag confirm inactive | mGluR4 antag inactive
O=C(NCC1CCCO1)c1csc2c1CCCC2 (stereo not given)	none
COc1ccccc1-c1nnc(SCC(=O)NCc2c(C)c(Cl)cc(C(C)C)c2O)o1	none
CS(=O)(=O)Nc1ccc(Cc2ccc(NS(C)(=O)=O)cc2)cc1	M1 antagonist -3.2 | M1 antag confirm inactive | mGluR4 antag inactive
COC(=O)C1=C(C)N=C2SCCC(=O)N2C1/C=C/c1ccccc1 (stereo not given)	M1 antagonist -4.5 | M1 antag confirm 253 | mGluR4 antag inactive
O=C(Nc1ccc2c(c1)OCO2)C(c1ccccc1)N1CCCCC1 (stereo not given)	M1 antagonist -3.4 | M1 antag confirm 501 | mGluR4 antag inactive
CCOc1ccc2nc(N3CCC(C(=O)N4CCN(C5CCCCC5)CC4)CC3)sc2c1	M1 antagonist -2.9 | M1 antag confirm 378 | mGluR4 antag inactive
Cc1cccc(N2C(=O)CC(N(C(=O)c3ccco3)c3cccc(C)c3)C2=O)c1 (stereo not given)	none
CCOc1ccc(-n2cc(C(=O)N3CCC(C)CC3)c3cc(OC)c(OC)cc3c2=O)cc1	none
CCN(CC)C(=O)C(C)N(C#N)c1nc(NC(C)C)nc(NC(C)C)n1 (stereo not given)	none (no result: S1P3 agonist, S1P1 ag-PAM)
Cc1cc(C(=O)N(C)Cc2ccc(Br)cc2)no1	M1 antagonist -7.8 | M1 antag confirm inactive | mGluR4 antag inactive
CC(C)(C)NS(=O)(=O)c1ccc(CCC(=O)O)cc1	none (no result: D1 allo mod)
Cc1onc(-c2c(F)cccc2Cl)c1C(=O)Nc1nnc(C2CC2)s1	M1 antagonist -4.1 (no result: D1 allo mod) | M1 antag confirm 481 | mGluR4 antag inactive
CCn1c2c(c3cc(Cl)ccc31)CCCC2=O	none
N#CC1=C(SCc2ccccc2Cl)NC(=O)C(C(N)=O)C1 (stereo not given)	none
CC(=O)n1nc(-c2ccco2)nc1N	none
CCCc1[nH]nc2c1C(c1ccccc1OC)C(C#N)=C(N)O2 (stereo not given)	none
O=C(O)CCCCCN1C(=O)CSC1=S	M1 antagonist -6.4 | M1 antag confirm inactive | mGluR4 antag inactive
C=CCn1c(SCC(=O)NC2CCCCC2)nnc1C(C)NC(=O)c1cccs1 (stereo not given)	none (no result: S1P1 ag-PAM)
Cc1ccc(-c2cc(C(=O)NCc3ccc4c(c3)OCO4)[nH]n2)c(O)c1C	M1 antagonist -1.6 | M1 antag confirm inactive | mGluR4 antag inactive
OC(CN1CCCCC1)CN(c1ccccc1)c1ccccc1 (stereo not given)	M1 antagonist -22 | M1 antag confirm 78 | mGluR4 antag inactive
CCOC(=O)Nc1ccc2c(c1)N(C(=O)CN1CCN(C)CC1)c1ccccc1S2	M1 antagonist -13 | M1 antag confirm 46 | mGluR4 antag inactive
FC(F)(F)C(Oc1nc(NC2CCCCC2)nc(N2CCOCC2)n1)C(F)(F)F	none
CCN1CCN(c2ncc(C(=O)Nc3ccccc3C(=O)OC)c3ccccc23)CC1	M1 antagonist -14 | M1 antag confirm 166 | mGluR4 antag inactive
COCCOC(=O)C(C#N)c1nc2ccccc2nc1N1CCCC1 (stereo not given)	none
CCCc1[nH]nc2c1C(c1ccncc1)C(C#N)=C(N)O2 (stereo not given)	M1 antagonist -3.7 | M1 antag confirm inactive | mGluR4 antag inactive
COc1ccc(C(c2sc3ncnn3c2O)N2CC(C)OC(C)C2)cc1OC (stereo not given)	none (no result: D1 allo mod)
O=C1CC(SCCO)C(=O)N1c1ccc(Oc2ccccc2)cc1 (stereo not given)	M1 antagonist -2.7 (no result: S1P1 ag-PAM) | M1 antag confirm inactive | mGluR4 antag inactive
CC1(C)Cc2c(oc3ncn4ncnc4c23)CO1	none (no result: D1 allo mod)
Cc1onc(-c2ccccc2)c1C(=O)OCC(=O)c1ccccc1	none
CCN1CCN(c2ncnc3sc(C(=O)Nc4ccccc4F)c(C)c23)CC1	none (no result: D1 allo mod)
C#CCn1c(=NC(=O)CSCC(=O)N2CCOCC2)sc2ccccc21	none (no result: S1P3 agonist, S1P1 ag-PAM, D1 allo mod)
OC(CCN1CCCCC1)(c1ccccc1)c1ccccc1	M1 antagonist -12 | M1 antag confirm 23 | mGluR4 antag inactive
CCN=C1SC(CC(=O)Nc2sc3c(c2C#N)CCCC3)C(=O)N1CC (stereo not given)	none (no result: S1P3 agonist, S1P1 ag-PAM)
CCN(CC)C(=O)COc1ccc(-c2nnc(N3CCCCC3)c3ccccc23)cc1	M1 antagonist -2.9 | M1 antag confirm 531 | mGluR4 antag inactive
O=C(NCCN1CCOCC1)c1ccc2c(c1)N(Cc1ccccc1)C(=O)CS2	M1 antagonist -3 (no result: S1P3 agonist, S1P1 ag-PAM) | M1 antag confirm 344 | mGluR4 antag inactive
CC(C)(C)N(Cc1ccccc1)C(=O)c1ccc2c(c1)OCCO2	M1 antagonist -1.8 | M1 antag confirm inactive | mGluR4 antag inactive
COc1ccc2cc(CN(CC3COCCO3)S(=O)(=O)c3ccc(Cl)cc3)c(=O)[nH]c2c1 (stereo not given)	none
CCOC(=O)Cc1csc(NC(=O)CCc2ccc(S(=O)(=O)N3CCOCC3)cc2)n1	M1 antagonist -3.1 | M1 antag confirm inactive | mGluR4 antag inactive
CCCn1c(=N)c(C(=O)NCc2ccc3c(c2)OCO3)cc2c(=O)n3cccc(C)c3nc21	M1 antagonist -10 | M1 antag confirm 54 | mGluR4 antag inactive
CC(=O)Nc1ccc(S(=O)(=O)N2CCC(NC(=O)c3ccco3)CC2)cc1	none
COC(=O)c1c(C)oc2cc(Br)c(OCC(=O)C(C)(C)C)cc12	M1 antagonist -1.9 (no result: S1P3 agonist, S1P1 ag-PAM) | M1 antag confirm inactive | mGluR4 antag inactive
CNC(=O)c1ccc(N(Cc2ccccc2)S(C)(=O)=O)cc1	none
CC(=O)N1CCCc2cc(S(=O)(=O)N3CCN(c4ccccn4)CC3)ccc21	none
O=C(C1CCC(CNc2c(N3CCCCC3)c(=O)c2=O)CC1)N1CCN(c2ccccn2)CC1 (stereo not given)	none (no result: D1 allo mod)
COc1ccccc1-n1c(C)nnc1SCC(N)=O	M1 antagonist -4.3 | M1 antag confirm inactive | mGluR4 antag inactive
c1ccc(CNc2ccc3c(c2)ncn3C2CCCCC2)nc1	M1 antagonist -4.9 | M1 antag confirm inactive | mGluR4 antag inactive
O=c1c2[nH]c3ccccc3c2ncn1CCN1CCNCC1	M1 antagonist -3.1 | M1 antag confirm inactive | mGluR4 antag inactive
S=c1[nH]nc(-c2ccc(Br)cc2)n1Cc1ccco1	M1 antagonist -10 | M1 antag confirm 326 | mGluR4 antag inactive
Cc1cc(OCCCCCNCCO)cc(C)c1Cl	M1 antagonist -3.8 (no result: D1 allo mod) | M1 antag confirm inactive | mGluR4 antag inactive

Screens: PubChem BioAssay, several laboratories
